Test [1] has as its target Neuronal acetylcholine receptor; alpha4/beta2 (Rattus norvegicus) (UniProt P09483+P12390). Nature of the test: Agonist activity at rat alpha4beta2 nAChR expressed in HEK cells assessed as membrane depolarization after 1 hr by HPLC based fluorescence assay. As to conditions: HEK293. It is filed as functional, cell-based. The method, boiled down: (§1)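 Membrane potential assay in G418-selected KXR3β4R2, KXR4β4R1 or KXR4β2R2 lines on poly-D-lysine plates (DMEM, 10% FBS, near confluence). Cells washed in HBSS/HEPES pH 7.4 and loaded with no-wash dye 1 h dark at room temperature. Fractions reconstituted in HBSS/HEPES, added after 15 s basal, read 105 s. Nicotine (300 µM added solution) and KCl (160 mM) follow. Peak response normalised to KCl maximum after basal subtraction.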

For test [2], the target named is Neuronal acetylcholine receptor; alpha4/beta2 (Homo sapiens) (UniProt P17787+P43681). Nature of the test: Agonist activity at human alpha4beta2 nAChR expressed in human K177 cells assessed as membrane depolarization after 1 hr by HPLC based fluorescence assay. The class given is functional, cell-based.
Test [3] deals with T1, Neuronal acetylcholine receptor; alpha3/beta4 (Homo sapiens) (UniProt P30926+P32297). The test can be described thus: Agonist activity at human alpha3beta4 nAChR in human SH-SY5Y cells assessed as membrane depolarization after 1 hr by HPLC based fluorescence assay. It is filed as functional, cell-based. The gist of the method: (§2)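 Membrane potential dye assay in native SH-SY5Y, IMR-32 or TE-671 cells. Cells grown near confluence on poly-D-lysine plates in DMEM with 10% FBS, washed in HBSS/20 mM HEPES pH 7.4, then loaded with dye 1 h in dark at room temperature. Ex 530/em 565 nm. Sequence: 15 s basal, HPLC fraction 105 s, 300 µM nicotine (added solution), 160 mM KCl (added solution). Response = basal-subtracted peak ÷ KCl maximum.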

Test [4] addresses T1, Neuronal acetylcholine receptor; alpha3/beta4 (Homo sapiens). The test can be described thus: Agonist activity at human alpha3beta4 nAChR in human IMR32 cells assessed as membrane depolarization after 1 hr by HPLC based fluorescence assay. The class given is functional, cell-based. As to conditions: IMR-32. The gist of the method:
as §2

In test [5] the target is Neuronal acetylcholine receptor; alpha4/beta4 (Rattus norvegicus) (UniProt P09483+P12392). The test can be described thus: Agonist activity at rat alpha4beta4 nAChR expressed in HEK cells assessed as membrane depolarization after 1 hr by HPLC based fluorescence assay. The class given is functional, cell-based. As to conditions: HEK293. The gist of the method:
as §1

Test [6] deals with T2, Neuronal acetylcholine receptor; alpha3/beta4 (Rattus norvegicus) (UniProt P04757+P12392). Nature of the test: Agonist activity at rat alpha3beta4 nAChR expressed in HEK cells assessed as elevation of intracellular calcium after 1 hr by HPLC based fluorescence assay. It is filed as functional, cell-based. Conditions: HEK293. On the technique in general: Calcium assays in cells follow changes in intracellular calcium, usually with a dye or a luminescent sensor.

The target of test [7] is T2, Neuronal acetylcholine receptor; alpha3/beta4 (Rattus norvegicus). The test can be described thus: Agonist activity at rat alpha3beta4 nAChR expressed in HEK cells assessed as membrane depolarization after 1 hr by HPLC based fluorescence assay. The class given is functional, cell-based. As to conditions: HEK293. The method, boiled down:
as §1

Test [8] concerns the target Acetylcholine receptor; alpha1/beta1/delta/gamma (Homo sapiens) (UniProt P02708+P07510+P11230+Q07001). The test can be described thus: Agonist activity at human alpha-1-beta-1-gamma-delta nAChR expressed in human TE671 cells assessed as membrane depolarization after 1 hr by HPLC based fluorescence assay. As to conditions: TE-671. The class given is functional, cell-based. The method, boiled down: as §2

Test [9] can be described thus: Selectivity of beta4 nAChR over beta2 nAChR.

Active and inactive are the calls of the source. The rule behind the calls is not given here.

Take `Clc1ccc2c(n1)O[C@@]13CC[C@@H]1NC[C@@H]23`: the result in [1], in test [2] and in [8] was inactive. Also, the outcome in test [3], in test [4], in test [5], in test [6] and in test [7] was Active.
In [9], `O=C1NC[C@@]2(CN3CCC2CC3)O1` registered a fold change (FC) of over 20.
With `Clc1ccc(C2CC3CCC2N3)cn1` (stereo not given), the outcome in test [3], in [4], in test [6] and in test [7] was Active.
`c1cncc([C@H]2C[C@@H]3CC[C@H]2N3)c1`: the fold change (FC) in test [9] stood at 3.
Still for that read-out and setting: the result for `Clc1ccc(C2=CCC[C@@H]3CC[C@H]2N3)cn1` reads 3.
